Article PMC4489320 (Clinical Pharmacology in Drug Development, 2014)

Columns and labels:
[1] = in vitro and in vivo studies; ref data on file; cited from earlier work
healthy adults [2] = assay: Treatment-emergent adverse events; type: in vivo, human; conditions: 0.1 mg/kg IV single dose
healthy adults [3] = assay: Thorough QT/QTc crossover study, Holter ECG recordings; type: in vivo, human
Summary of the method: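 Three-period crossover in healthy adults (QTcF >450 ms excluded), with 14-day washouts and six Williams-square sequences. Dosing was placebo, a 0.1 mg/kg IV bolus over 30 s, or oral moxifloxacin 400 mg at Hour 1. ECGs came from 24-h Holter recordings read blind, with baseline the mean of −1, −0.5 and −0.25 h values. QTcI/QTcF/QTcB time-matched ddQTc was analysed by linear mixed-effect models with one-sided 95% CI.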

Row | Compound | metabolism [1] | subjects with cardiac disorder TEAE (healthy adults [2]) | severity of TEAEs (healthy adults [2]; healthy subjects) | effects on heart rate, PR interval, or QRS interval (healthy adults [3]; healthy subjects, 0.1 mg/kg IV single dose) | number of subjects with QTcF intervals >450 but ≤480 milliseconds (healthy adults [3]; healthy subjects, single dose) | subjects with >30 milliseconds increase in QTcF (healthy adults [3]; healthy subjects, single dose) | slope of linear relationship between ddQTcF and plasma concentration (healthy adults [3]; linear mixed-effects model, P = 0.126, 90% CI (<−0.0005, 0.002), not statistically significant) | percentage of subjects with QTcF intervals >450 but ≤480 milliseconds (healthy adults [3]; healthy subjects, single dose) | peak mean difference in dQTcI and dQTcF vs placebo (healthy adults [3]; moxifloxacin 400 mg oral, 2 hours after administration (Hours 3 and 4)) | lower bound of ddQTcF vs placebo at prespecified timepoints (healthy adults [3]; moxifloxacin 400 mg oral, Hours 2, 3, 4 and 5) | lower bound of the one-sided 95% CI of ddQTcF vs placebo (healthy adults [3]; moxifloxacin 400 mg oral, Hours 3 to 10 (2–9 hours after moxifloxacin dosing))
1 | peginesatide | negligible metabolism | No subject | mild or moderate | no peginesatide-related effects | 0 subjects | no subject | 0.001 | – | – | – | –
2 | COc1c(N2C[C@@H]3CCCN[C@@H]3C2)c(F)cc2c(=O)c(C(=O)O)cn(C3CC3)c12 [moxifloxacin] | – | – | – | – | five | – | – | 8.3% | around 12 milliseconds | above 5 milliseconds | > 5 milliseconds
